Data set [1] addresses T1, Adenosine receptor A2a (Homo sapiens, UniProt P29274). The data set can be described thus: Displacement of [3H]ZM241385 from human adenosine A2A receptor expressed in HEK293 cells. The format is cell-based. On the technique in general: Loss of bound radioactivity is the signal in a displacement assay; it reports binding, not function.
The species entered for a further data set is Homo sapiens. The data set can be described thus: Selectivity for human adenosine A2A receptor over human adenosine A1 receptor. The gist of the method:
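Ki ratio from radioligand displacement in HEK293 cells expressing human receptors. A2A uses [3H]-ZM241385 and A1 uses [3H]-DPCPX. A standard antagonist is included on each plate. Geometric means of 3–6 independent experiments, SD ≤20%.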

The target in another data set is Cytochrome P450 2D6 (Homo sapiens, UniProt P10635). The data set can be described thus: Inhibition of CYP2D6. In kind it is ADME. An outline of the steps: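 Recombinant CYP2D6 in microsomes from transfected cells, with the fluorescent substrate AMMC; quinidine as positive control. IC50 determined; compounds with IC50 < 30 μM assayed in two or three experiments.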

Data set [2] is described as follows: Solubility in buffer solution at pH 2. In kind it is physicochemical. An outline of the steps: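 About 1 mg of solid is weighed into pH 2.00 buffer solution, sonicated 10 min, shaken overnight and centrifuged. The supernatant is quantified by HPLC against a standard curve of known dilutions of authentic sample.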
The next data set deals with Cytochrome P450 3A4 (Homo sapiens, UniProt P08684). The data set can be described thus: Inhibition of CYP3A4. In kind it is ADME. An outline of the steps: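 Recombinant CYP3A4 in microsomes from transfected cells expressing only that isoform, with the fluorescent substrate BFC; ketoconazole as positive control. IC50 determined; compounds with IC50 < 30 µM run in two or three experiments.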

Data set [3] is described as follows: Metabolic stability in human liver microsomes. The format is ADME, Microsome.
In data set [4] the target is Voltage-gated inwardly rectifying potassium channel KCNH2 (Homo sapiens, UniProt Q12809). The data set can be described thus: Inhibition of human ERG expressed in HEK cells assessed as effect on electric current by patch clamp assay. In kind it is cell-based, HEK293. An outline of the steps: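 hERG potassium current was recorded by patch clamp in a HEK cell line stably carrying hERG. Each compound was applied at six concentrations (0.1 nM, 1 nM, 10 nM, 100 nM, 1 μM, 10 μM), and its effect on current was read at the end of a 5-min application. Cisapride (30 nM) served as positive control.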
(In general: The patch-clamp technique gives a direct electrical read-out from membranes.)

The target of data set [5] is T1, Adenosine receptor A2a. The data set can be described thus: Antagonist activity at human adenosine A2A receptor expressed in HEK293 cells by cAMP assay. The format is functional, cell-based. For orientation: Changes in cAMP serve as a functional read-out for many G protein-coupled receptors.

≈ marks a conversion by molar mass, not a printed value.

Cytochrome P450 3A4, sequence (P08684 whole entry, canonical isoform): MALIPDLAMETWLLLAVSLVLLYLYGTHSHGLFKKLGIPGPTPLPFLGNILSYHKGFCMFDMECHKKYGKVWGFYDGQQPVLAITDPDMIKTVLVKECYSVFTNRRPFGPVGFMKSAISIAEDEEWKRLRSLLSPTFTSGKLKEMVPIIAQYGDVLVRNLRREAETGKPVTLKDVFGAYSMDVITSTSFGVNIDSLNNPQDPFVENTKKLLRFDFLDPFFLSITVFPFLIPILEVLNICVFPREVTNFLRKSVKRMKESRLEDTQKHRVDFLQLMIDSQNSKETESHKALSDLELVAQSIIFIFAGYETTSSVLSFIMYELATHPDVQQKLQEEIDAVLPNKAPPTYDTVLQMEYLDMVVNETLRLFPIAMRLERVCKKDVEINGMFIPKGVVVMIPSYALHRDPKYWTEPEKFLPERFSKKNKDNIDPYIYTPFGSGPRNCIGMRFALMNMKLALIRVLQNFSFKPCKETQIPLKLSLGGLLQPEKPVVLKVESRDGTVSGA
T1 sequence (P29274 whole entry): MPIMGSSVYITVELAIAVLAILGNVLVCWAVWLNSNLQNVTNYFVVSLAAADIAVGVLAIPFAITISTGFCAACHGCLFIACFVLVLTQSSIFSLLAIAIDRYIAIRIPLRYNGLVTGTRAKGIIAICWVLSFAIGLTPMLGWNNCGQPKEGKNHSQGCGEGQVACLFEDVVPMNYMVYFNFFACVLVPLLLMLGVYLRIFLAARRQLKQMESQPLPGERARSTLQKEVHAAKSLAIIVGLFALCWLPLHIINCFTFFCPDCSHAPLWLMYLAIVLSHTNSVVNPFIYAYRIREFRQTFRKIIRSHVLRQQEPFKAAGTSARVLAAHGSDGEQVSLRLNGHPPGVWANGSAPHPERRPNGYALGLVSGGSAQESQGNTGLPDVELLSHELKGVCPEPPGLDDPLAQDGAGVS
Voltage-gated inwardly rectifying potassium channel KCNH2, sequence (Q12809 whole entry): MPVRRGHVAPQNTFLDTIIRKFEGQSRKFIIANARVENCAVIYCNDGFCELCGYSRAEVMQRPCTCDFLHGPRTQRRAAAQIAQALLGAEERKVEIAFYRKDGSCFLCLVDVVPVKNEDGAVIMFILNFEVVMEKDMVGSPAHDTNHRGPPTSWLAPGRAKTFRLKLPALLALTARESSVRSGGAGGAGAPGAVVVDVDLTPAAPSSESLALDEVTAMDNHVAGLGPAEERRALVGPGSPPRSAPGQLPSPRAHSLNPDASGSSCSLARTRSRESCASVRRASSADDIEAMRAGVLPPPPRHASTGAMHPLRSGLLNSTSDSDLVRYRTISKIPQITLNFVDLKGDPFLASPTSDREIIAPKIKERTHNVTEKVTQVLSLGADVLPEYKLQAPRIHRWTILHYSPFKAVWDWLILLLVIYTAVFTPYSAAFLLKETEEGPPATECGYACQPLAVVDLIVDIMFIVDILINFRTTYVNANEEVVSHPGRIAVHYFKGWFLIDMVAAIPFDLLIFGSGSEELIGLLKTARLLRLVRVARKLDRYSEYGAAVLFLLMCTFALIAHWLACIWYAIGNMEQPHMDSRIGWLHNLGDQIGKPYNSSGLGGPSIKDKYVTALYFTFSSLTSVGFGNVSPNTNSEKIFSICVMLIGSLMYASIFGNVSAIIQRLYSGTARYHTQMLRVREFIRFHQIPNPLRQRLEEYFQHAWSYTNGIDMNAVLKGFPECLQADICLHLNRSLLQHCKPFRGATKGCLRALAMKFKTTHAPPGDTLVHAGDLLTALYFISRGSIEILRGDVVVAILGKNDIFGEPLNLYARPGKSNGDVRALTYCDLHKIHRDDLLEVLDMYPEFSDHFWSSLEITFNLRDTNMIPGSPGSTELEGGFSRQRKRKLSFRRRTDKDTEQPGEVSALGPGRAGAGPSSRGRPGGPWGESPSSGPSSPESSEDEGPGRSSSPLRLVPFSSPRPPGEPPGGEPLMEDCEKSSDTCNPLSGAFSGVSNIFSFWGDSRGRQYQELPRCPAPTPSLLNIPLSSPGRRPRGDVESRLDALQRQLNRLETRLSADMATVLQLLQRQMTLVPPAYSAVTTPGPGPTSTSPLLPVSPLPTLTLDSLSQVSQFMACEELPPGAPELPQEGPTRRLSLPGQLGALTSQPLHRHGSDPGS
Cytochrome P450 2D6, sequence (P10635 whole entry): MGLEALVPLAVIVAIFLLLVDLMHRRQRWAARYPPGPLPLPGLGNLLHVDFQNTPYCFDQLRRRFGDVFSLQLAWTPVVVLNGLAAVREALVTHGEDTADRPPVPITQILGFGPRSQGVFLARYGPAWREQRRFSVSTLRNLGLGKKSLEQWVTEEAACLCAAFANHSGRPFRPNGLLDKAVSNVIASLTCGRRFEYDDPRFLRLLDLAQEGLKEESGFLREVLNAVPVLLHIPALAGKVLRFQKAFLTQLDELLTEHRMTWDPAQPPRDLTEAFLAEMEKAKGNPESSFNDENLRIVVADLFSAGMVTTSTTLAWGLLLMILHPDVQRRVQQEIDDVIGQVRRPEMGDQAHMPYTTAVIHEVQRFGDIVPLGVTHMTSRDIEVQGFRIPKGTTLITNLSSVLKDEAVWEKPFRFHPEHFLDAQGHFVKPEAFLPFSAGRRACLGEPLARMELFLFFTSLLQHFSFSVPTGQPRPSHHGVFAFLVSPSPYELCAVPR

On to `Cc1cc(C)n(-c2cc(NC(=O)Cc3ccc(N(C)C)cc3)nc(-c3ccc(C)o3)n2)n1`, for which the Ki on Adenosine receptor A2a [1] stood at 2 nM. Also, the Selectivity ratio in the data set listed under Homo sapiens amounted to 162.

Turning to `Cc1cc(C)n(-c2cc(NC(=O)Cc3ccc(CN4CCOCC4)cc3)nc(-c3ccc(C)o3)n2)n1`, the Ki at Adenosine receptor A2a [1] is 0.8 nM. In addition, in the data set listed under Homo sapiens, the Selectivity ratio came out at 179.

In the case of `COc1cc(CC(=O)Nc2cc(-n3nc(C)cc3C)nc(-c3ccc(C)o3)n2)cc(OC)c1`, the IC50 at Cytochrome P450 2D6 is > 5000 nM; at Cytochrome P450 3A4 it was > 5000 nM; in data set [4] it was > 3000 nM. Besides, in data set [2], the solubility is < 100 µg/mL. In addition, on Adenosine receptor A2a [1], the affinity corresponds to a Ki of 2 nM. This compound had a CLint scaled in data set [3] of 78 mL/min/kg. Besides, the Selectivity ratio in the data set filed under Homo sapiens came to 487.

Compound `Cc1cc(C)n(-c2cc(NC(=O)Cc3cc(F)cc(F)c3)nc(-c3ccc(C)o3)n2)n1` gave a Ki at Adenosine receptor A2a [1] of 5 nM. In addition, in the data set listed under Homo sapiens, the Selectivity ratio was found to be 126.

On Adenosine receptor A2a [1], `Cc1cc(C)cc(CC(=O)Nc2cc(-n3nc(C)cc3C)nc(-c3ccccn3)n2)c1` gave a Ki of 3 nM. In addition, the IC50 on Cytochrome P450 3A4 was > 10000 nM. For the same compound, the CLint scaled in data set [3] is 113 mL/min/kg. Further, the Selectivity ratio in the data set filed under Homo sapiens was found to be 186.

At Adenosine receptor A2a [1], `COc1ccc(CC(=O)Nc2cc(-n3nc(C)cc3C)nc(-c3ccc(C)o3)n2)cc1C` registered a Ki of 3 nM. Further, the Selectivity ratio in the data set filed under Homo sapiens worked out at 411.

Consider `Cc1cc(C)n(-c2cc(NC(=O)Cc3ccc(F)c(F)c3)nc(-c3ccc(C)o3)n2)n1`, for which the inhibition constant Ki at Adenosine receptor A2a [1] was 5 nM. For the same compound, the Selectivity ratio in the data set filed under Homo sapiens turned out to be 152.

For `COc1cc(CC(=O)Nc2cc(-n3nc(C)cc3C)nc(-c3ccccn3)n2)cc(OC)c1`, on Adenosine receptor A2a [1], the affinity, expressed as Ki, was 1 nM. Also, at Cytochrome P450 3A4, the IC50 was 1300 nM. For the same compound, the Selectivity ratio in the data set filed under Homo sapiens worked out at 477.

On Adenosine receptor A2a [1], `COc1ccc(CC(=O)Nc2cc(-n3nc(C)cc3C)nc(-c3ccc(C)o3)n2)cc1F` registered a Ki of 3 nM. Also, in the data set filed under Homo sapiens, the Selectivity ratio came out at 129.

As to `CCOc1ccc(CC(=O)Nc2cc(-n3nc(C)cc3C)nc(-c3ccccn3)n2)cc1OC`, the affinity on Adenosine receptor A2a [1] corresponds to a Ki of 1 nM. This compound came in with an IC50 against Cytochrome P450 3A4 of 7000 nM. Besides, in data set [3], the CLint scaled worked out at 47 mL/min/kg. The Selectivity ratio in the data set filed under Homo sapiens was 257.

For `COc1ccc(CC(=O)Nc2cc(-n3cccn3)nc(-c3ccc(C)o3)n2)cc1`, the Ki on Adenosine receptor A2a [1] was determined as 10 nM. In the data set listed under Homo sapiens, the Selectivity ratio is 12.

With `Cc1cc(C)n(-c2cc(NC(=O)Cc3ccc(CN(C)C)cc3)nc(-c3ccc(C)o3)n2)n1`, the Ki on Adenosine receptor A2a [1] is 0.2 nM. For the same compound, in the data set listed under Homo sapiens, the Selectivity ratio is 80.

For `Cc1cc(C)n(-c2cc(NC(=O)Cc3ccc(S(C)(=O)=O)cc3)nc(-c3ccccn3)n2)n1`, the solubility in data set [2] was determined as 500 µg/mL (≈ 1080 µM). In addition, the affinity on Adenosine receptor A2a [1], expressed as Ki, was 1 nM. For the same compound, the IC50 on Cytochrome P450 3A4 is > 10000 nM; on Adenosine receptor A2a [5], 100 nM. The CLint scaled in data set [3] came out at 7 mL/min/kg. In the data set filed under Homo sapiens, the Selectivity ratio was 148.

In the case of `COc1ccc(CC(=O)Nc2cc(-n3nc(C)cc3C)nc(-c3ccccn3)n2)cc1`, the Ki at Adenosine receptor A2a [1] amounted to 1 nM. Besides, on Cytochrome P450 3A4, half-maximal inhibition (IC50) required 1800 nM. In the data set filed under Homo sapiens, the Selectivity ratio is 66.

In the case of `COc1ccc(CC(=O)Nc2cc(-n3nc(C)cc3C)nc(-c3ccc(C)o3)n2)cc1`, the affinity on Adenosine receptor A2a [1], expressed as Ki, was 4 nM. In the data set filed under Homo sapiens, the Selectivity ratio came to 61.

On Adenosine receptor A2a [1], `COc1ccc(CC(=O)Nc2cc(-n3nc(C)cc3C)nc(-c3ccc(C)o3)n2)cc1OC` came in with a Ki of 2 nM. For the same compound, the Selectivity ratio in the data set filed under Homo sapiens was found to be 180.

On Adenosine receptor A2a [1], `COc1ccc(CC(=O)Nc2cc(-c3nccs3)nc(-c3ccc(C)o3)n2)cc1` returned a Ki of 6 nM. In addition, the Selectivity ratio in the data set listed under Homo sapiens was determined as 12.

The compound `COc1ccc(CC(=O)Nc2cc(-c3nccs3)nc(-c3ccccn3)n2)cc1` yielded a Ki on Adenosine receptor A2a [1] of 1 nM. Moreover, the Selectivity ratio in the data set listed under Homo sapiens amounted to 18.

`Cc1cc(C)n(-c2cc(NC(=O)Cc3ccc(NS(C)(=O)=O)cc3)nc(-c3ccc(C)o3)n2)n1` gave a Ki at Adenosine receptor A2a [1] of 5 nM. The Selectivity ratio in the data set filed under Homo sapiens worked out at 90.

As usually defined, the Ki is the equilibrium dissociation constant of an inhibitor or competing ligand from its target. High values mean a looser hold on the target, low ones a stronger hold on the target. What is called IC50 is the concentration at which inhibition is half-maximal. The solubility is the dissolved amount per volume that the medium holds. Low readings indicate little dissolved substance, high ones much dissolved substance. In general, CLint scaled refers to a measure of how fast metabolising enzymes remove a compound, apart from limits set by blood flow. A high value points to rapid turnover.

Source of the values: ChEMBL document CHEMBL1142297, “2,6-Diaryl-4-phenacylaminopyrimidines as potent and selective adenosine A(2A) antagonists with reduced hERG liability” (Bioorg Med Chem Lett, 2008).
